Experimental data from publication PMC10795791 (Journal of Enzyme Inhibition and Medicinal Chemistry, 2024).

What was measured:
[1] = tested on: liver cancer cell line (HepG-2); assay: MTT anticancer activity, HepG-2; format: cell-based; settings: Homo sapiens, HepG2, 72 h, read-out: HepG-2 IC50
In short: (§1)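 ATCC-sourced cancer cell lines were used: HepG-2 liver, NFS-60 myeloid leukaemia and PC-3 prostate. Cells were incubated with test compound for 72 h, viability was measured by MTT, and IC50 was derived. Doxorubicin served as reference drug. Results are mean ± SEM; significance was by Tukey post hoc ANOVA.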

[2] = MTT anticancer activity, Caco-2; format: cell-based, human; settings: human, Caco-2, Caco-2 SI (selectivity index), Wi-38 EC50 divided by Caco-2 IC50
In short: (§2)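 ATCC-sourced Caco-2 colon cancer cells were exposed to test compound for 72 h. Viability was read by microculture MTT, with doxorubicin as reference, and IC50 was derived. Normal human lung fibroblasts (Wi-38) were run in the same 72 h MTT format to obtain IC50 and EC100 for selectivity. Results are mean ± SEM.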

PIM-1 kinase [3] = target: T1, PIM-1 kinase (Homo sapiens, UniProt P11309); assay: In vitro PIM-1 kinase inhibition; format: biochemical; settings: from pIC50 and molecular size
T1 sequence (P11309 whole entry): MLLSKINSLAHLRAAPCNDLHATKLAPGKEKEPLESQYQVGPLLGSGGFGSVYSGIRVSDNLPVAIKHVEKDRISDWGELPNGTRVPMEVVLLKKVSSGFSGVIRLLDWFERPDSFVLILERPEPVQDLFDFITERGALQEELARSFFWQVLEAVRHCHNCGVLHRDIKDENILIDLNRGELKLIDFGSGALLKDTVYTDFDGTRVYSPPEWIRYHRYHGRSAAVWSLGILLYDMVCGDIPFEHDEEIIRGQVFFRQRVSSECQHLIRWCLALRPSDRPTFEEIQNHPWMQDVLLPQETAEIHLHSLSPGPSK

PIM-1 kinase [4] = target: T1, PIM-1 kinase; format: biochemical; settings: Lineweaver-Burk double-reciprocal plot; for mode of PIM-1 kinase inhibition: in the presence of ATP; for Km change / Vmax change: versus control
[5] = tested on: colon cancer cells (Caco-2); assay: MTT anticancer activity, Caco-2; format: cell-based, human; settings: Homo sapiens, Caco-2, 72 h, read-out: Caco-2 IC50
In short: as §2

[6] = tested on: prostate cancer cell line (PC-3); assay: MTT anticancer activity, PC-3; format: cell-based; settings: Homo sapiens, 72 h, read-out: PC-3 IC50
In short: as §1

[7] = tested on: myeloid leukaemia cell line (NFS-60); assay: MTT anticancer activity, NFS-60; format: cell-based; settings: NFS-60, 72 h, read-out: NFS-60 IC50
In short: as §1

SMILES | IC50 [1] [nM] | selectivity ratio at 72 h [2] | LE (ligand efficiency), PIM-1 kinase (PIM-1 kinase [3]) | mode of PIM-1 kinase inhibition (PIM-1 kinase [4]) | Km change (PIM-1 kinase [4]) | Vmax change (PIM-1 kinase [4]) | IC50 [5] [nM] | IC50 [6] [nM] | IC50 [7] [nM]
Nc1n[nH]c2nc(-c3cccc(O)c3)cc(-c3cc4ccccc4nc3N3CCOCC3)c12 [Compound 6a, 3-(3-Amino-4-(2-morpholin-4-yl-quinolin-3-yl)-1H-pyrazolo[3,4-b]pyridin-6-yl)phenol] | 66.7 | – | – | – | – | – | – | – | –
CCOc1nc(-c2cccc(O)c2)cc(-c2cc3cc(Cl)ccc3nc2N2CCOCC2)c1C#N [Compound 4b, 4-(6-Chloro-2-morpholin-4-yl-quinolin-3-yl)-2-ethoxy-6-(3-hydroxyphenyl)pyridine-3-carbonitrile] | 59 | – | – | – | – | – | – | – | –
CCCOc1nc(-c2cccc(O)c2)cc(-c2cc3cc(OC)ccc3nc2N2CCOCC2)c1C#N [Compound 4f, 6-(3-Hydroxyphenyl)-4-(6-methoxy-2-morpholin-4-yl-quinolin-3-yl)-2-propoxypyridine-3-carbonitrile] | 16.4 | ≥ 1.6 | ~0.3 | both ATP competitive and non-competitive inhibitors | increase | reduced | – | – | –
CCOc1nc(-c2cccc(O)c2)cc(-c2cc3cc(OC)ccc3nc2N2CCOCC2)c1C#N [Compound 4c, 2-Ethoxy-6-(3-hydroxyphenyl)-4-(6-methoxy-2-morpholin-4-yl-quinolin-3-yl)pyridine-3-carbonitrile] | 13.2 | – | ~0.3 | both ATP competitive and non-competitive inhibitors | increase | reduced | 7 | 5 | 6
